PHOSPHO1 block = PubChem AID 1565; Phosphoethanolamine/phosphocholine phosphatase (Homo sapiens), Q8TCT1; 1.1% of 290,000 active; inhibition, % at 13.3 µM; recombinant PHOSPHO1, absorbance phosphatase assay; in the data active means inhibition above about 60%
TbHK1 inh = Trypanosoma brucei hexokinase 1 inhibitors, primary screen, biochemical, G6PDH-coupled NADH absorbance, MLSCN library; inhibition, % at 10 µM; hexokinase 1 [Trypanosoma brucei]; recombinant TbHK1, G6PDH-coupled NADH A340; 0.11% of 220,000 active;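 active means inhibition of 50% or more in the single-dose primary screen; inactive means inhibition below 50%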
HKDC1 inh = HKDC1 hexokinase inhibitors, primary screen, biochemical, fluorescence, uHTS; Q2TB90; recombinant HKDC1, G6PDH/diaphorase resazurin coupled fluorescence; inhibition, % at 20 µM; 0.16% of 340,000 active; AID 493160, 2011;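 active means inhibition above about 35% when tested at 20 µM, limit read from the data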;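 further: plate controls were DMSO wells with enzyme for no effect and DMSO wells lacking enzyme for full effect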
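Assay system – recombinant HKDC1 (HK5) hexokinase enzyme, produced in-house · Input – HKDC1 at 5 µg/mL · Reagent – glucose plus 1 mM ATP as hexokinase substrates · Timing – 90 min reaction incubation at room temperature, dark · Measured by – G6PDH/diaphorase-coupled fluorescence, 1 mM NADP, 100 µM resazurin, 525/613 nm · Benchmarks – DMSO-enzyme wells negative, buffer-substituted wells positive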
EP2 modulator = EP2 receptor modulators, cAMP readout, primary screen, cell-based, HTRF cAMP, PGE2 stimulation; AID 940, 2007; 0.83% of 260,000 active; induction, % at 25 µM; EP2-expressing cells, cAMP HTRF FRET, PGE2 co-stimulation; Prostaglandin E2 receptor EP2 subtype (Homo sapiens), P43116;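 active means compounds whose cAMP rise, as percent of the full-agonist control response, exceeds 60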;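 further: rat C6 glioma line stably carrying human EP2 under a CMV promoter; the protocol text gives 20 µM as final concentration; 100% = response of wells given 1 µM PGE2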
Target sequence (P43116 whole entry, looked up): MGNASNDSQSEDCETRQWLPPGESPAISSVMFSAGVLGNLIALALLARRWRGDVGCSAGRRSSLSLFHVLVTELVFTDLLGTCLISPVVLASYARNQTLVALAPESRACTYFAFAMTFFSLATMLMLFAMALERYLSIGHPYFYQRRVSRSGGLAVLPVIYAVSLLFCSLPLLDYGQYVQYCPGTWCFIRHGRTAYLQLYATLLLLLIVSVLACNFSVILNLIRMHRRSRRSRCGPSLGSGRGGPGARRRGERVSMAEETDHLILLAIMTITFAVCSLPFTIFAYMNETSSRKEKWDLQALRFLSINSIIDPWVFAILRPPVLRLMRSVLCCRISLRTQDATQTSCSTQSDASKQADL
PfG6PD inh = PfG6PD enzyme inhibitors, primary screen, biochemical, fluorescence intensity, uHTS; glucose-6-phosphate dehydrogenase-6-phosphogluconolactonase (Plasmodium falciparum 3D7); PfGluPho enzyme, NADPH resazurin-diaphorase fluorescence; inhibition, % at 20 µM; 0.78% of 350,000 active;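 active means inhibition reaching at least a set limit at 20 µM in the primary screen, cut at about 59% in these data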;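 further: 0% = DMSO wells with substrate and 100% = DMSO wells lacking glucose-6-phosphate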
EP2 antag = human EP2 receptor antagonists, primary screen, TR-FRET cAMP, C6 glioma cells. Prostaglandin E2 receptor EP2 subtype (Homo sapiens), P43116. C6 glioma cells expressing human EP2; cells stimulated with saturating PGE2. inhibition, % at 25 µM. 0.52% of 260,000 active. AID 1422, 2008;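 active means percent inhibition above 40 after rounding to a whole number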;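 further: rat C6 glioma host cells with rolipram phosphodiesterase inhibitor present; the protocol text gives 20 µM as final concentration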
Active calls of the source: *; x = not tested or not shown. Only some compounds are listed: those with a hit (about 2.5% of all), similar ones and a draw of the others.

SMILES	PHOSPHO1 block	TbHK1 inh	HKDC1 inh	EP2 modulator	PfG6PD inh	EP2 antag
CCCC(=O)N(CCC)Cc1cc2cc(OC)ccc2[nH]c1=O	x	x	x	-51.2	x	7.8
CC(C)n1c2ccccc2c2cc([N+](=O)[O-])ccc21	4.2	18.0	-9.3	64.9*	26.4	7.8
COc1cccc(C2=NOC(C(=O)NCc3ccccn3)C2)c1 (stereo not drawn)	60.5*	3.3	11.2	-9.4	-12.3	6.0
O=c1c(O)c(-c2ccccc2)oc2ccccc12	x	x	-6.9	-22.1	-25.6	112.1*
CCN1CCCC1CN(Cc1cc2cc(OC)c(OC)cc2[nH]c1=O)C(=O)Nc1cccc(Cl)c1 (stereo not drawn)	x	x	x	-69.3	x	7.6
O=C(c1ccc(Br)s1)N1CCn2c(nnc2C2CC2)C1	x	x	x	-11.4	x	x
Cc1cc(NC(=O)c2cccc(Cl)c2)ccc1NC(=O)CN1CCCC(C)C1 (stereo not drawn)	x	x	x	-13.8	x	17.6
Cc1ccc(C(=O)c2cc([N+](=O)[O-])ccc2N2CCCCC2)c(C)c1	-14.7	2.1	2.1	63.1*	34.9	5.7
COc1ccccc1C1(NC(=O)CCCCC2SCC3NC(=O)NC32)CCCC1 (stereo not drawn)	x	x	x	16.8	x	6.8
COc1ccc(-n2c(SCC(=O)Nc3ccc(F)cc3)nnc2-c2ccncc2)cc1	x	x	x	-1.3	x	15.3
CC(=O)N(C)c1ccc(NC(=O)/C=C/c2ccccc2Cl)cc1	95.3*	-13.4	-1.9	-2.6	1.6	9.2
Cc1ccccc1C(=O)NNC(=S)NC(=O)c1ccc(Cl)cc1Cl	99.7*	1.8	-3.9	-40.5	5.2	15.6
COc1ccc(-c2cnc(NC(=O)c3csc(C(C)=O)c3)n2C)cc1	x	x	x	-51.6	x	6.3
Cc1ccc(OCc2nnc(SCC(=O)O)n2-c2ccccc2)cc1	x	x	-0.3	x	-5.7	x
CN(C)CCCN1c2ccccc2Sc2ccc3ccccc3c21	x	x	20.8	-17.0	18.2	12.4
COc1ccc(CCn2c(C)cc(C(=O)CSc3nnnn3-c3ccccc3)c2C)cc1OC	-9.8	-7.9	-5.3	23.1	0.8	12.1
COc1ccc(C(=O)N/N=C/c2cc3ccccc3[nH]c2=S)cc1	91.3*	-5.3	1.4	-59.3	37.5	22.9
O=C(CNC(=O)c1ccc(Br)cc1)OCc1cc([N+](=O)[O-])cc2c1OCOC2	68.1*	-5.8	3.8	18.1	0.2	2.8
CN(C)c1ccc(N=c2sc3ccccc3n2C)cc1	94.5*	-11.7	4.3	-4.4	57.1	9.7
CN1CCCC[C@@H]1CCN1c2ccccc2Sc2ccc(S(C)=O)cc21 (stereo partly drawn)	x	x	x	13.2	x	44.5*
O=C1S/C(=C\c2ccc(N3CCOCC3)o2)C(=O)N1Cc1ccc(F)cc1	44.7	17.3	15.1	3.6	60.5*	8.1
COc1cc(/C=C2\SC(=S)N(NS(=O)(=O)c3ccc(C)cc3)C2=O)ccc1O	16.6	-14.2	13.1	-51.0	-76.2	40.7*
Cc1ccc(C)c(NC(=O)CSc2nnc3c4ccccc4n(C)c3n2)c1	x	x	x	-6.7	x	6.0
Cc1cc(=O)c(C(=O)O)nn1-c1cccc(C(F)(F)F)c1	15.1	x	-3.2	x	-2.0	x
CCn1c2ccccc2n2c(=O)n(CC(=O)Nc3ccccc3-c3ccc(C)o3)nc12	x	x	x	13.2	x	3.5
SMILES	PHOSPHO1 block	TbHK1 inh	HKDC1 inh	EP2 modulator	PfG6PD inh	EP2 antag
O=C(CNS(=O)(=O)c1cc(Cl)ccc1Cl)OCC(=O)c1cccs1	x	x	x	-5.0	x	9.5
Cc1ccc2cc(CN(C(=O)C3CCC3)C3CCCCC3)c3nnnn3c2c1C	x	x	x	23.8	x	11.4
Cn1c(SCC(N)=O)nc2sc3c(c2c1=O)CCCC3	x	x	x	-61.4	x	7.7
CCC(CC)c1nnc(NC(=O)c2ccccc2F)s1	x	x	x	-4.7	x	12.5
NC(=O)CC(NC(=O)c1ccc(Br)cc1)c1ccc(NCc2ccc(F)cc2)c([N+](=O)[O-])c1 (stereo not drawn)	43.6	18.0	-0.4	-35.8	-5.9	51.0*
Cc1cccc2c(-c3ccccc3)cc(=O)[nH]c12	-35.3	-5.4	-0.3	43.6	0.2	4.3

Bioassay records as filed in PubChem BioAssay.
